From ChEMBL document CHEMBL1782042, “Efficient microwave-assisted synthesis and antitumor activity of novel 4,4'-methylenebis[2-(3-aryl-4,5-dihydro-1H-pyrazol-5-yl)phenols]” (Eur J Med Chem, 2011)

Key:
HOP-92 [1] = test: Cytotoxicity against human HOP92 cells; format: cell-based
Summary of the method: (§1)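 NCI 60 human tumour cell line screen, second stage at five concentrations (100, 10, 1.0, 0.1 and 0.01 μM). Continuous drug exposure for 48 h, with cell growth estimated by sulforhodamine B protein staining. GI50 is the drug concentration giving a 50% reduction in net protein increase relative to control cells over the incubation.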

NCI-H23 = test: Cytotoxicity against human NCI-H23 cells; format: cell-based; summary of the method: as §1
NCI-H322M = test: Cytotoxicity against human NCI-H322M cells; format: cell-based; summary of the method: as §1
NCI-H522 = test: Cytotoxicity against human NCI-H522 cells; format: cell-based; summary of the method: as §1
HCC 2998 [2] = test: Cytotoxicity against human HCC2998 cells; format: cell-based; summary of the method: as §1
KM12 = test: Cytotoxicity against human KM12 cells; format: cell-based; summary of the method: as §1
SW-620 = test: Cytotoxicity against human SW620 cells; format: cell-based
Summary of the method: (§2)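 NCI 60 human tumour cell line screen; five concentration levels (100, 10, 1.0, 0.1 and 0.01 μM), 48 h continuous drug exposure. Cell growth estimated by sulforhodamine B (SRB) protein staining. GI50 taken as the drug concentration giving a 50% reduction in net protein increase relative to control cells over the incubation.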

SF-268 [3] = test: Cytotoxicity against human SF268 cells; format: cell-based; summary of the method: as §1
SF-295 [4] = test: Cytotoxicity against human SF295 cells; format: cell-based; summary of the method: as §1
SF-539 = test: Cytotoxicity against human SF539 cells; format: cell-based; summary of the method: as §1
SNB-75 = test: Cytotoxicity against human SNB75 cells; format: cell-based; summary of the method: as §2
U-251 [5] = test: Cytotoxicity against human U251 cells; format: cell-based; summary of the method: as §2
MOLT-4 [6] = test: Anticancer activity against human MOLT4 cells after 48 hrs by sulforhodamine B assay; format: functional; conditions: MOLT-4, 48 h
Summary of the method: (§3)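 NCI 60-cell-line in vitro screen, second stage: five concentration levels (100, 10, 1.0, 0.1 and 0.01 μM) with 48 h continuous drug exposure. Cell growth was estimated by sulforhodamine B protein staining. GI50 is the drug concentration that gives a 50% reduction in net protein increase relative to control cells over the incubation.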

Malme-3M = test: Cytotoxicity against human MALME-3M cells; format: cell-based; summary of the method: as §1
SK-MEL-5 = test: Cytotoxicity against human SK-MEL-5 cells; format: cell-based; summary of the method: as §1
UACC-257 = test: Cytotoxicity against human UACC257 cells; format: cell-based; summary of the method: as §2
UACC-62 = test: Cytotoxicity against human UACC62 cells; format: cell-based; summary of the method: as §2
IGROV-1 [7] = test: Cytotoxicity against human IGROV1 cells; format: cell-based; summary of the method: as §1
SK-OV-3 = test: Cytotoxicity against human SKOV3 cells; format: cell-based; summary of the method: as §1
RXF 393 [8] = test: Cytotoxicity against human RXF393 cells; format: cell-based; summary of the method: as §1
RPMI-8226 = test: Anticancer activity against human RPMI8226 cells after 48 hrs by sulforhodamine B assay; format: functional; conditions: RPMI-8226, 48 h; summary of the method: as §3
SR = test: Anticancer activity against human SR cells after 48 hrs by sulforhodamine B assay; format: functional
Summary of the method: (§4)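 NCI 60-cell-line screen, second stage. Five concentration levels (100, 10, 1.0, 0.1 and 0.01 μM), 48 h continuous drug exposure. Cell growth was estimated by sulforhodamine B protein staining. GI50 is the concentration giving a 50% reduction in net protein increase relative to control cells over the drug incubation. Compounds entered this stage after an earlier single-dose screen.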

HOP-92 [9] = test: Anticancer activity against human HOP92 cells after 48 hrs by sulforhodamine B assay; format: functional; conditions: HOP-92, 48 h; summary of the method: as §3
NCI-H460 = test: Anticancer activity against human NCI-H460 cells after 48 hrs by sulforhodamine B assay; format: functional; conditions: NCI-H460, 48 h; summary of the method: as §3
HCC 2998 [10] = test: Anticancer activity against human HCC2998 cells after 48 hrs by sulforhodamine B assay; format: functional; conditions: HCC 2998, 48 h; summary of the method: as §3
HCT-15 = test: Anticancer activity against human HCT15 cells after 48 hrs by sulforhodamine B assay; format: functional; conditions: HCT-15, 48 h; summary of the method: as §3
HT-29 = test: Anticancer activity against human HT-29 cells after 48 hrs by sulforhodamine B assay; format: functional; conditions: HT-29, 48 h; summary of the method: as §3
TK-10 = test: Cytotoxicity against human TK10 cells; format: cell-based; summary of the method: as §2
Hs-578T [11] = test: Cytotoxicity against human Hs578T cells; format: cell-based; summary of the method: as §1
BT-549 = test: Cytotoxicity against human BT549 cells; format: cell-based; summary of the method: as §1
T47D = test: Cytotoxicity against human T47D cells; format: cell-based; summary of the method: as §2
MDA-MB-468 = test: Cytotoxicity against human MDA-MB-468 cells; format: cell-based; summary of the method: as §1
SF-268 [12] = test: Anticancer activity against human SF268 cells after 48 hrs by sulforhodamine B assay; format: functional; conditions: SF-268, 48 h; summary of the method: as §3
SF-295 [13] = test: Anticancer activity against human SF295 cells after 48 hrs by sulforhodamine B assay; format: functional; conditions: SF-295, 48 h; summary of the method: as §3
SNB-19 = test: Anticancer activity against human SNB19 cells after 48 hrs by sulforhodamine B assay; format: functional; conditions: SNB-19, 48 h; summary of the method: as §3
U-251 [14] = test: Anticancer activity against human U251 cells after 48 hrs by sulforhodamine B assay; format: functional; conditions: U-251, 48 h; summary of the method: as §4
LOX IMVI = test: Anticancer activity against human LOXIMVI cells after 48 hrs by sulforhodamine B assay; format: functional; summary of the method: as §3
M14 = test: Anticancer activity against human M14 cells after 48 hrs by sulforhodamine B assay; format: functional; conditions: M14, 48 h; summary of the method: as §3
MDA-MB-435 = test: Anticancer activity against human MDA-MB-435 cells after 48 hrs by sulforhodamine B assay; format: functional; conditions: MDA-MB-435, 48 h; summary of the method: as §3
SK-MEL-2 = test: Anticancer activity against human SK-MEL-2 cells after 48 hrs by sulforhodamine B assay; format: functional; conditions: SK-MEL-2, 48 h; summary of the method: as §3
IGROV-1 [15] = test: Anticancer activity against human IGROV1 cells after 48 hrs by sulforhodamine B assay; format: functional; conditions: IGROV-1, 48 h; summary of the method: as §3
OVCAR-3 = test: Anticancer activity against human OVCAR3 cells after 48 hrs by sulforhodamine B assay; format: functional; conditions: OVCAR-3, 48 h; summary of the method: as §3
OVCAR-8 = test: Anticancer activity against human OVCAR8 cells after 48 hrs by sulforhodamine B assay; format: functional; conditions: OVCAR-8, 48 h; summary of the method: as §3
NCI/ADR-RES = test: Anticancer activity against human NCI/ADR-RES cells after 48 hrs by sulforhodamine B assay; format: functional; summary of the method: as §3
ACHN = test: Anticancer activity against human ACHN cells after 48 hrs by sulforhodamine B assay; format: functional; summary of the method: as §3
RXF 393 [16] = test: Anticancer activity against human RXF393 cells after 48 hrs by sulforhodamine B assay; format: functional; conditions: RXF 393, 48 h; summary of the method: as §3
SN12C = test: Anticancer activity against human SN12C cells after 48 hrs by sulforhodamine B assay; format: functional; summary of the method: as §3
PC-3 = test: Anticancer activity against human PC3 cells after 48 hrs by sulforhodamine B assay; format: functional; conditions: PC-3, 48 h; summary of the method: as §3
DU-145 = test: Anticancer activity against human DU145 cells after 48 hrs by sulforhodamine B assay; format: functional; conditions: DU-145, 48 h; summary of the method: as §3
Hs-578T [17] = test: Anticancer activity against human Hs578T cells after 48 hrs by sulforhodamine B assay; format: functional; summary of the method: as §3
CCRF-CEM = test: Cytotoxicity against human CCRF-CEM cells; format: cell-based; summary of the method: as §1
HL-60(TB) = test: Cytotoxicity against human HL-60(TB) cells; format: cell-based; summary of the method: as §1
MOLT-4 [18] = test: Cytotoxicity against human MOLT4 cells; format: cell-based; summary of the method: as §1
HOP-62 = test: Cytotoxicity against human HOP62 cells; format: cell-based; summary of the method: as §1

Oc1ccc(Cc2ccc(O)c(C3CC(c4ccc(Cl)cc4)=NN3)c2)cc1C1CC(c2ccc(Cl)cc2)=NN1 (centres undefined)
LC50 (HOP-92 [1]): > 100 µM
LC50 (NCI-H23): > 100 µM
LC50 (NCI-H322M): > 100 µM
LC50 (NCI-H522): 46.2 µM
LC50 (HCC 2998 [2]): > 100 µM
LC50 (KM12): > 100 µM
LC50 (SW-620): > 100 µM
LC50 (SF-268 [3]): > 100 µM
LC50 (SF-295 [4]): > 100 µM
LC50 (SF-539): > 100 µM
LC50 (SNB-75): > 100 µM
LC50 (U-251 [5]): > 100 µM
GI50 (MOLT-4 [6]): 2.7 µM
LC50 (Malme-3M): > 100 µM
LC50 (SK-MEL-5): 36.7 µM
LC50 (UACC-257): > 100 µM
LC50 (UACC-62): 43.6 µM
LC50 (IGROV-1 [7]): > 100 µM
LC50 (SK-OV-3): > 100 µM
LC50 (RXF 393 [8]): > 100 µM
GI50 (RPMI-8226): 5.09 µM
GI50 (SR): 1.83 µM
GI50 (HOP-92 [9]): 3.39 µM
GI50 (NCI-H460): 2.15 µM
GI50 (HCC 2998 [10]): 4.88 µM
GI50 (HCT-15): 2.51 µM
GI50 (HT-29): 7.25 µM
LC50 (TK-10): > 100 µM
LC50 (Hs-578T [11]): > 100 µM
LC50 (BT-549): > 100 µM
LC50 (T47D): > 100 µM
LC50 (MDA-MB-468): > 100 µM
GI50 (SF-268 [12]): 3.22 µM
GI50 (SF-295 [13]): 1.47 µM
GI50 (SNB-19): 3.64 µM
GI50 (U-251 [14]): 1.8 µM
GI50 (LOX IMVI): 1.82 µM
GI50 (M14): 4.45 µM
GI50 (MDA-MB-435): 3.21 µM
GI50 (SK-MEL-2): 3.23 µM
GI50 (IGROV-1 [15]): 4.11 µM
GI50 (OVCAR-3): 2.59 µM
GI50 (OVCAR-8): 2.46 µM
GI50 (NCI/ADR-RES): 2.24 µM
GI50 (ACHN): 3.63 µM
GI50 (RXF 393 [16]): 3.99 µM
GI50 (SN12C): 2.86 µM
GI50 (PC-3): 3.32 µM
GI50 (DU-145): 3.46 µM
GI50 (Hs-578T [17]): 2.76 µM
LC50 (CCRF-CEM): > 100 µM
LC50 (HL-60(TB)): > 100 µM
LC50 (MOLT-4 [18]): > 100 µM
LC50 (HOP-62): > 100 µM
